Among all 85,000 compounds or so, about 940 (1.1%) were called active. The full list was thinned out, with actives kept by preference. A number with no mark means an inactive call.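 How the source made its calls: active means viability at or below 50% in the single dose screen; inactive means viability above 50%.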

The nature of the assay: antiproliferative effect on LL 47 fibroblasts – human, LL 47 cells, CellTiter-Glo luminescence, primary screen (AID 719).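 Further: compound exposure lasted 72 h before the ATP readout; 100% = median luminescence of untreated cell-only wells.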 The settings on record: LL 47 human lung fibroblast viability, ATP luminescence; at 10 µM; stronger effect = lower value. In short, it runs like this: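 material = human LL 47 lung fibroblast cells | dosing = compounds added from tenfold dosing solution, 0.1% DMSO final | timing = overnight cell rest, 72 h compound treatment at 37 °C | measured by = CellTiter-Glo luminescence measuring cellular ATP | evaluation = % viability versus median cells-only luminescence | control set = cell-only wells, no compound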
For orientation: Cellular ATP, detected with luciferase, serves as a proxy for viable cell number.
In general, viability refers to a read-out of living cells in per cent, often relative to untreated cells. As to `Cc1ccc(-n2c(SCC(=O)NCc3ccc4c(c3)OCO4)nnc2-c2cccnc2)c(C)c1`, the viability was 95.8%.
As to `Cc1ccc(C)c(NC2=NCC(=O)N2c2ccc3c(c2)OCCO3)c1`, the viability was 120%.
For the compound `O=C(c1cccc(C(=O)N2CCN(c3ccc(F)cc3)CC2)c1)N1CCN(c2ccc(F)cc2)CC1`, the viability is 97.2%.
For `CC(=O)CCS(=O)(=O)c1ccc(C)c(C)c1` the value was 32.5% (active).
For the compound `COc1ccc(CC(=O)Nc2ccc(-c3nnc(-c4ccccc4)o3)cc2)cc1`, the viability was 105%.
As to `CC1=NN(/C(=N\c2nnc(C)s2)Nc2ccccc2)[C@H](c2ccc(C)cc2)S1`, the viability was 89.1%.
The value for `CCCCN(CCCC)C(=O)CCS(=O)(=O)c1ccc2c(c1)n(C)c(=O)c(=O)n2C` was 96.8%; that for `CN(Cc1ccccc1)C(=O)COc1ccccc1` was 104%.
The value for `CC(OC(=O)CN1C(=O)C2CCCCC2C1=O)C(=O)Nc1ncc(Cl)cc1Cl` (configuration not stated) was 98.2%; that for `CCn1c(/C=C/c2ccc([N+](=O)[O-])o2)nc2ccccc2c1=O` was 9.18% (active).
With `CCCc1nc(NCc2ccc3c(c2)OCO3)c2nnn(Cc3ccccc3Cl)c2n1`, the viability is 23.2% (active).
The value for `CC(C)CC(N=C1NC(C)(C)Cc2ccccc21)C(=O)O` (configuration not stated) was 111%.
The value for `CCOc1ccc(Cn2nnc(C(=O)NCc3ccccc3)c2N)cc1` was 84.8%; that for `Cc1cccc(OCCCC(=O)Nc2ccc(S(=O)(=O)N3CCCC3)cc2)c1` was 98.6%; that for `Cc1ccc(OCC(=O)Nc2ccc(-c3nnc(-c4ccco4)o3)cc2)cc1` was 91.8%.
For `C=CCn1c(SCC(=O)/C(C#N)=C(\C)N)nc2sc(C)c(C)c2c1=O` the value was 34.3% (active); for `COc1ccc(CNCCCO)cc1OC`, 95.2%.
For the compound `Cc1sc2nc(SCC(N)=O)n(C)c(=O)c2c1C`, the viability was 93.8%.
As for `Cc1nc2ccc(C(=O)O)cc2[nH]1`, the viability is 104%.
Turning to `Cc1cc(NC(=O)CSc2nc(C(C)C)nc3sc4c(c23)CCC(C)C4)no1` (configuration not stated), the viability was 10.9% (active).
For `O=C(CCN1C(=O)c2ccccc2C1=O)NCCN1CCOCC1` the value was 104%.
For `CCc1ccc2c(c1)C1(NN=C(c3ccccc3)S1)C(=O)N2` (configuration not stated) the value was 32.1% (active).
The value for `CNc1nc(SC)nc(N(C#N)CC(=O)OC)n1` was 107%; that for `O=C(/C=C/c1ccc(Cl)cc1Cl)c1cccnc1` was 79%.
Regarding `Cc1ccc(-n2c(CNc3ccc(F)cc3)nnc2SCC(=O)N2CCOCC2)cc1`, the viability was 2.59% (active).
For `COc1ccc(Br)cc1CN1CCN(C(=O)c2cccc(OC)c2OC)CC1` the value was 94.1%; for `O=C(CSc1nc2cccnc2n1Cc1ccccc1)N1CCc2ccccc21`, 104%.
The value for `CC(C)N1C(=S)SC(C)(C)C1n1oc(=O)n(-c2ccc(Cl)c(Cl)c2)c1=O` (configuration not stated) was 87.5%; that for `CCOc1ccc(N=C2NC(=O)S/C2=C\c2ccc(O)cc2)cc1` was 102%.
Turning to `Cc1ccoc1C(=O)Nc1cccc(Oc2ccccc2)c1`, the viability is 103%.
The value for `C=C1c2cc(CC)ccc2NC(=O)N1c1ccc(C)cc1` was 102%; that for `CCOc1ccc(-n2c(N)c(C(=O)NCC3CCCO3)sc2=S)cc1` (configuration not stated) was 101%; that for `CCC(=O)Nc1sc(C(=O)N2CCCCC2)c(C)c1C#N` was 98%.
Take `Cc1cc(Br)ccc1NC(=O)C1CCCO1` (configuration not stated): the viability was 91.1%.
For `CCCn1c(C(Cc2ccccc2)NC(=O)COC)nc2ccccc21` (configuration not stated) the value was 93.2%; for `CCCCCCc1cc2cc(-c3nnc(-c4cccc(OC)c4)o3)c(=O)oc2cc1O`, 64.8%.
For `CCNC(=O)NC(=O)C(C)OC(=O)c1cc(S(=O)(=O)N2CCCCCC2)ccc1OC` (configuration not stated), the viability was 94.5%.
The value for `O=C(NCc1ccccc1)C1CCCN(S(=O)(=O)c2cccs2)C1` (configuration not stated) was 94.6%.
The value for `C/C(=N\NC(=O)c1nc(C)cc(C)n1)c1ccccc1` was 106%; that for `CC(C)CNC(=O)CC(c1ccccc1)c1c(O)ccc2ccccc12` (configuration not stated) was 94.7%.
Regarding `Fc1ccc(-n2c(Cc3ccccc3)nnc2SCc2nc(-c3ccc(Cl)cc3)no2)cc1`, the viability was 111%.
The value for `CC[C@]1(O)CC2CN(CCc3c([nH]c4ccccc34)[C@@](C(=O)OC)(c3cc4c(cc3OC)N(C=O)[C@H]3[C@@](O)(C(=O)OC)[C@H](OC(C)=O)[C@]5(CC)C=CCN6CC[C@]43[C@@H]65)C2)C1` (some centres not stated) was 44.6% (active).
Turning to `COc1cccc(-c2nnc(NC(=O)c3ccc(S(=O)(=O)N(CC(C)C)CC(C)C)cc3)o2)c1`, the viability was 8.59% (active).
In the case of `CCOc1cc(N2CCOCC2)c(OCC)cc1NC(=O)COC(=O)[C@H](Cc1c[nH]c2ccccc12)NC(C)=O`, the viability was 105%.
For `COc1ccc(NC(=O)CCN2CCCC2)c(OC)c1` the value was 104%; for `CC1CN(S(=O)(=O)c2ccccc2)C(C)CN1S(=O)(=O)c1ccccc1` (configuration not stated), 93.9%; for `O=C(c1cccc(S(=O)(=O)N2CCOCC2)c1)N1CCOCC1`, 104%.
For `CCOC(=O)c1sc(NC(=O)CCN2CCOCC2)c(C(=O)OCC)c1C` the value was 80.1%; for `O=C1C=C(c2ccc(Cl)cc2)C(=O)N1Nc1ccccc1`, 49.3% (active); for `CCOC(=O)Nc1sc(C(=O)N(C)C)c(C)c1C(=O)OCC`, 89.5%.
Consider `O=C(Nc1ccccc1-c1nnn(CC(=O)N2CCCc3ccccc32)n1)c1cccc(Cl)c1`, for which the viability is 52.5%.
The value for `CC(C)C(=O)NC(NC(=S)NC1CCS(=O)(=O)C1)C(Cl)(Cl)Cl` (configuration not stated) was 104%.
Consider `N#CC1=C(N)N(c2ccccc2)C2=C(C(=O)CCC2)C1c1ccccc1` (configuration not stated), for which the viability was 93.1%.
With `CC1CCc2c(sc3nc4n(c(=O)c23)CCS4)C1` (configuration not stated), the viability is 104%.
For `CCCCC(C(=O)OCC(=O)c1ccc(OC)cc1)N1C(=O)c2ccccc2C1=O` (configuration not stated) the value was 93.2%; for `COCCCn1c(SCC(=O)Nc2ccccc2)nnc1-c1ccncc1`, 108%.
For `COc1ccccc1NC1=NC2(CCCC2)N=C(N)N1` the value was 93%; for `COc1ccc(C)c(Cn2c(-c3nonc3N)nc3ccccc32)c1`, 42.2% (active).
For `COc1ccc(N(CC(=O)NC2CCCCC2)C(=O)CNC(=O)c2ccco2)c(OC)c1` the value was 96.4%.
Turning to `O=C(CCS(=O)(=O)c1ccccc1)Nc1nc2c(s1)CCCC2`, the viability was 47.7% (active).
For `CCOC(=O)c1c(N=CN(C)C)c(C#N)c2n1CCCC2` the value was 98.2%.
On to `CO/N=C(/CS(=O)(=O)c1ccc(Br)cc1)c1ccc(OC)cc1`, for which the viability is 90.9%.
For `CCOc1ccc2c(c1)C(c1ccc(C)cc1)=NNC(c1ccc(C)cc1)=N2`, the viability is 75.9%.
For `N=c1c2c3c(sc2nc2n1CCCCC2)CCCC3` the value was 102%.
For `Cc1ccc(C(=O)NCC2CCCO2)o1` (configuration not stated) the value was 101%.
The value for `CC1(C)CCc2nc(SCc3ccccc3)c(C#N)cc2C1` was 95.3%; that for `COc1ccc(-c2cc(C(F)(F)F)nc(S(C)(=O)=O)n2)cc1OC` was 2.93% (active).
Turning to `COc1cccc2sc(Nc3nc(C)c(C(C)=O)s3)nc12`, the viability is 26.9% (active).
In the case of `CCOc1ccc(Nc2oc(Cc3ccccc3)nc2C#N)cc1`, the viability was 99.8%.
On to `O=C(Cc1cccc2ccccc12)Nc1ccc2oc(-c3ccccc3)nc2c1`, for which the viability is 99%.
Turning to `Cn1c(=O)n(C)c2cc(C(=O)Nc3ccc4c(c3)OCO4)ccc21`, the viability is 48.5% (active).
For the compound `Cc1nn(Cc2ccccc2)c2c1C(c1ccccc1)C(C#N)=C(N)O2` (configuration not stated), the viability was 98.6%.
`COc1ccc(C(=O)Nc2ccc3c(c2)OCO3)cc1OC`: the viability was 100%.
The value for `CCOC(=O)c1sc(C)c2c1NC(C)(c1cccc3ccccc13)NC2=O` (configuration not stated) was 78.7%; that for `O=C(C(NS(=O)(=O)c1cccc2nsnc12)c1ccccc1)N1CCN(c2ccccc2)CC1` (configuration not stated) was 94.9%; that for `O=C(NCCSCc1ccccc1)c1ccc(Cl)c(S(=O)(=O)N2CCOCC2)c1` was 92.8%.
Regarding `CC1=C/C(=N\OS(=O)(=O)c2ccccc2)C=CC1=O`, the viability is 1.44% (active).
For `COc1cccc(NC(=O)Cc2ccc(C)cc2)c1` the value was 91.5%; for `O=C(/C=C/NNC(=O)c1cccc(Br)c1)c1ccccc1`, 80.9%; for `Cc1ccc(NC(=O)CCN2CCc3ccccc3C2)cc1`, 94.5%.
For `c1ccc(-c2nc(NCc3ccco3)c3ccccc3n2)cc1` the value was 95.9%; for `CCn1nnnc1SCC(=O)c1ccc(C)cc1C`, 99.4%.
The value for `CN1CCN(CC(=O)Nc2sc3c(c2C#N)CCC(C(C)(C)C)C3)CC1` (configuration not stated) was 2.62% (active); that for `COC(=O)c1ccccc1NC(=O)Cc1ccccc1OC` was 102%.
Turning to `Cc1ccc(-n2c(SCC(=O)Nc3ccc4c(c3)OCO4)nnc2-c2ccccn2)cc1`, the viability was 42.1% (active).
Consider `CCN1CCN(C(c2cccnc2)c2cc(Cl)c3cccnc3c2O)CC1` (configuration not stated), for which the viability was 75.3%.
The value for `Cc1ccc(S(=O)(=O)NCCN2CCOCC2)cc1C` was 108%.
The value for `CCC(C(=O)NCc1ccc(OC)cc1)n1nc(C)n2c(cc3occc32)c1=O` (configuration not stated) was 95.5%; that for `COc1ccc(-c2nnc(SCc3cccnc3)o2)cc1` was 105%.
As for `c1ccc(-n2nc3ccccc3n2)cc1`, the viability is 100%.
For `N/C(=N\OC(=O)Nc1ccc(Cl)c(Cl)c1)c1ncc(C(F)(F)F)cc1Cl` the value was 97.2%; for `Cc1ccc(NC(=O)N2CCC(c3nc4c(nnn4Cc4c(F)cccc4Cl)c(=O)[nH]3)CC2)cc1`, 95%; for `Cn1c2ccccc2c2c(C(=O)N3CCN(c4ccc(F)cc4)CC3)cn(C3CCCC3)c(=O)c21`, 85.9%.
In the case of `Fc1ccccc1/C=C1\CCCC2=C1Nc1ncnn1C2c1ccccc1F` (configuration not stated), the viability is 3.89% (active).
The value for `Cc1cc(C)c2c(n1)nn1c(-n3ccnc3)cc(C)nc21` was 101%; that for `Cc1cccc2nc(CSc3nc4[nH]ncc4c(=O)n3-c3cccc(Cl)c3)cc(=O)n12` was 68.1%.
For `CC(C)(C)C1CCc2c(sc3nc(SCC(N)=O)nc(N)c23)C1` (configuration not stated) the value was 99%.

The values are drawn from PubChem BioAssay AID719 (SRMLSC, 2007).
